Measurements gathered from unrelated publications.
Lines come from different studies, so protocols differ.
CHEK2: Serine/threonine-protein kinase Chk2 (CHEK2, Homo sapiens, UniProt O96017)
CHEK2 I157T: Serine/threonine-protein kinase Chk2 (CHEK2, Homo sapiens, UniProt O96017, I157T)

O=C1NC(=O)c2c1c1c3ccccc3[nH]c1n1cncc21 — remaining signal (CHEK2; cell-free assay; 0.5 µM): 21.2%
Cn1c2c(Cl)c(Cl)ccc2c2cn[nH]c(=O)c21 — ΔTm (CHEK2; thermal stability; DSF; 10 µM): -0.4 °C
CCOCCn1cc(C(=O)Nc2ccc(-n3nc(-c4cccnc4)cc3C(F)(F)F)cn2)ccc1=O — remaining binding (CHEK2; cell-free assay; competition with immobilised ligand; 1 µM): 0%
Oc1cccc(-c2nc(N3CCOCC3)c3oc4ncccc4c3n2)c1 — remaining signal (CHEK2; cell-free assay; 0.5 µM): 90.4%
O=C(Nc1cccnn1)N1CC(C/C=C/c2cncc(Oc3ccc(C(F)(F)F)cn3)n2)C1 — remaining binding (CHEK2; cell-free assay; competition with immobilised ligand; 1 µM): 100%
N#CC1c2c([nH]c3c(Cl)c(Cl)ccc23)C(=O)NC12CCCCC2 (racemic) — ΔTm (CHEK2; thermal stability; DSF; 10 µM): 0.1 °C
CN(C)C1CCN(CC#Cc2nn(C3CCCC3)c3nc(NCc4ccccc4)ncc23)C1 (centres unmarked) — inhibition (CHEK2; enzyme activity; inhibitor; FRET; 1 µM): 7%
CC1(C)NC(=O)c2[nH]c3c(Cl)c(Cl)ccc3c2C1C#N (centres unmarked) — ΔTm (CHEK2; thermal stability; DSF; 10 µM): -0.1 °C
CC(=O)N1CCC(c2ccc(C(=O)NC3=NCCN3)cc2C(F)(F)F)CC1 — remaining binding (CHEK2; cell-free assay; competition with immobilised ligand; 1 µM): 100%
Cn1c2c(c3ccccc31)C(C#N)C(C)(C)NC2=O (centres unmarked) — ΔTm (CHEK2; thermal stability; DSF; 10 µM): 0.8 °C
O=C1NC(=O)c2cc(Nc3ccc(F)cc3)c(Nc3ccc(F)cc3)cc21 — remaining signal (CHEK2; cell-free assay; 0.5 µM): 94.3%
CO[C@@H](C)c1c(Nc2ccc([C@H](N(C)C(=O)C3CCS(=O)(=O)CC3)C(F)(F)F)cc2)cnc2cc(Cl)nn12 — remaining binding (CHEK2; cell-free assay; competition with immobilised ligand; 1 µM): 90%
Cc1ccc(NC(=O)c2ccc(CN3CCN(C)CC3)cc2)cc1Nc1nc(-c2cccnc2)cs1 — remaining signal (CHEK2; cell-free assay; 0.5 µM): 101%
CC(=O)C1=C(C)N(c2cccc(C(F)(F)F)c2)C(=O)N[C@@H]1c1ccc(C#N)nc1 — remaining binding (CHEK2; cell-free assay; competition with immobilised ligand; 1 µM): 85.6%
COc1cc(Nc2c(C#N)cnc3cc(OCCCN4CCN(C)CC4)c(OC)cc23)c(Cl)cc1Cl — remaining signal (CHEK2; cell-free assay; 0.5 µM): 21.7%
O=C1CCc2cc(Nc3cc(OC4CCOCC4)c([N+](=O)[O-])cc3Cl)ccc2N1 — remaining binding (CHEK2; cell-free assay; competition with immobilised ligand; 1 µM): 69%
Cn1c2c(c3ccc(Cl)c(Cl)c31)C(C#N)C1(CCOCC1)NC2=O (centres unmarked) — ΔTm (CHEK2; thermal stability; DSF; 10 µM): -0.3 °C
Cc1cc(NC(=O)c2cccc3cc(-c4cccc5[nH]nc(N)c45)ccc23)ccc1F — activity vs control (CHEK2; enzyme activity; inhibitor; 0.1 µM): 102%
CCC1(CC)NC(=O)c2c(c3ccc(Cl)c(Cl)c3n2C)C1C#N (centres unmarked) — ΔTm (CHEK2; thermal stability; DSF; 10 µM): -0.2 °C
CNC(=O)c1cc(Oc2ccc(NC(=O)Nc3ccc(Cl)c(C(F)(F)F)c3)cc2)ccn1 — inhibition (CHEK2 I157T; enzyme activity; inhibitor; 0.3 µM): -9%
CCCOc1ccc(OC)c(F)c1C(=O)c1ccc(C(=O)N[C@@H]2CNC[C@H]2NC(=O)c2ccc3[nH]ncc3c2)cc1 — remaining activity (CHEK2 I157T; enzyme activity; inhibitor; 10 µM): 16%
Nc1ncnc2occ(-c3ccc(NC(=O)Nc4cc(C(F)(F)F)ccc4F)cc3)c12 — remaining signal (CHEK2; cell-free assay; inhibitor; 20 µM): 13%
CN(C)CC#Cc1ccc(OCCCc2sc(N3CCc4cccc(C(=O)Nc5nc6ccccc6s5)c4C3)nc2C(=O)O)c(F)c1 — remaining binding (CHEK2; cell-free assay; competition with immobilised ligand; 1 µM): 100%
COc1cc(/C=C/C(=O)CC(=O)/C=C/c2ccc(O)c(OC)c2)ccc1O — activity vs control (CHEK2; enzyme activity; inhibitor; 1 µM): 68%
Cc1noc([C@H]2C[C@@H](c3ccc(C(F)(F)F)cc3)CN(C(=O)N3CCS(=O)(=O)C3)C2)n1 — remaining binding (CHEK2; cell-free assay; competition with immobilised ligand; 1 µM): 100%
Cc1ccc(Nc2nccc(N(C)c3ccc4c(C)n(C)nc4c3)n2)cc1S(N)(=O)=O — inhibition (CHEK2; enzyme activity; inhibitor; 0.3 µM): -13%
